This passage reports inhibition, CC50 and IC50 results from ChEMBL document CHEMBL1933026, “Synthesis and biological evaluation of molecular probes based on the 9-methylstreptimidone derivative DTCM-glutarimide” (Bioorg Med Chem Lett, 2012).

The subject of data set [1] is RAW264.7. Briefly: Inhibition of LPS-induced NF-kappaB activation in mouse RAW264.7 cells at 10 ug/ml treated 2 hrs before LPS challenge measured after 30 mins by electrophoretic mobility shift assay. The class given is cell-based. The method in brief:
(§1)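 RAW264.7 cells pretreated 2 h, then stimulated with LPS for 30 min. Nuclear extracts prepared by the Andrews–Faller method. 5 µg protein incubated 20 min at RT with poly(dI-dC) and a ³²P-labelled NF-κB oligonucleotide in Tris-HCl pH 7.0 buffer with NaCl, EDTA, DTT, glycerol and NP-40. Complexes resolved on a 4% native polyacrylamide gel in TBE.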
(In EMSA bound probe runs differently from free probe, usually more slowly.)

Data set [2] can be described thus: (§2) Cytotoxicity against LPS-induced mouse RAW264.7 cells treated 2 hrs before LPS challenge measured after 20 hrs by MTT assay. The class given is cell-based. As to conditions: mouse, LPS-induced RAW264.7 cells; read-out: ED50. The method in brief: (§3)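 RAW264.7 cells seeded at 1 × 10⁵ cells/ml and treated the next day with compound for 2 h, followed by LPS for 20 h. MTT solution then added and cells held 4 h at 37 °C in 5% CO₂. Viability read as absorbance at 570 nm.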
For orientation: Tetrazolium dyes change colour on reduction, which living cells bring about.

In data set [3] the test system is RAW264.7. Described as §2. The class given is cell-based. Particulars: Mus musculus, RAW264.7. In a few lines:
as §3

Data set [4] concerns RAW264.7. Nature of the data set: Antiinflammatory activity in mouse RAW264.7 cells assessed as inhibition of LPS-induced NO production treated for 2 hrs before LPS challenge measured after 20 hrs by Griess method. The class given is functional, cell-based. In a few lines: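 RAW264.7 macrophages grown in DMEM with 10% FBS, seeded at 1 × 10⁵ cells/ml and used next day. Pretreated with compound 2 h, then stimulated with LPS […] for 20 h. Nitrite in the medium read with Griess reagent.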
Background: The Griess reaction detects nitrite, a stable product of nitric oxide.

The subject of data set [5] is RAW264.7. Nature of the data set: Antiinflammatory activity in mouse RAW264.7 cells assessed as inhibition of LPS-induced iNOS expression at 1 to 10 ug/ml treated 2 hrs before LPS challenge measured after 24 hrs by Western blotting. The class given is functional, cell-based. In a few lines: (§4)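 RAW264.7 cells in DMEM with 10% FBS. Incubated with or without compound for 2 h, then stimulated with LPS 1 µg/ml for 24 h. Total cell lysates analysed for iNOS protein by Western blotting.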

Data set [6] concerns RAW264.7. Nature of the data set: Inhibition of LPS-induced NF-kappaB activation in mouse RAW264.7 cells at 3 ug/ml treated 2 hrs before LPS challenge measured after 30 mins by electrophoretic mobility shift assay. The class given is cell-based. In a few lines: as §1
The subject of data set [7] is RAW264.7. Briefly: Antiinflammatory activity in mouse RAW264.7 cells assessed as inhibition of LPS-induced iNOS expression at 0.3 to 3 ug/ml treated 2 hrs before LPS challenge measured after 24 hrs by Western blotting. The class given is functional, cell-based. The method in brief: as §4

In brackets after ≈: the same amount, converted by molar mass. Activity calls are given as the source filed them. The rule behind the calls is not given here. Where only a bound is given, the exact number is not on record here.

The IC50 is the midpoint of a concentration-inhibition curve. On to `O=C(CCCC[C@@H]1SC[C@@H]2NC(=O)N[C@@H]21)NCCCCCCCCCCCCSC(=O)CC1CC(=O)NC(=O)C1`, for which the inhibition entry in the data set with RAW264.7 [1] and in the data set with RAW264.7 [6] was “inactive” each time. The CC50 at 20 h in data set [2] was more than 30 µg/mL. Moreover, the IC50 in the data set on RAW264.7 [3] is more than 30 µg/mL; in the data set with RAW264.7 [4], 5 µg/mL (≈ 8.38 µM). For the same molecule, in the data set with RAW264.7 [5], the inhibition entry is “Active”.

Regarding `CCCCCCCCCCCCSC(=O)CC1CC(=O)NC(=O)C1`, the inhibition result in the data set on RAW264.7 [1] and in the data set with RAW264.7 [6] was “inactive” throughout. The inhibition entry with RAW264.7 [7] was “Active”.

As to `O=C(CCCC[C@@H]1SC[C@@H]2NC(=O)N[C@@H]21)NCCCCCCCCCCCCNC(=O)CC1CC(=O)NC(=O)C1`, the CC50 at 20 h in data set [2] is more than 30 µg/mL. The IC50 with RAW264.7 [4] was more than 30 µg/mL.

In the case of `O=C(CCCC[C@@H]1SC[C@@H]2NC(=O)N[C@@H]21)NCCSC(=O)CC1CC(=O)NC(=O)C1`, the CC50 at 20 h in data set [2] is more than 30 µg/mL. Further, the half-maximal inhibitory concentration (IC50) with RAW264.7 [4] was more than 30 µg/mL.

As for `[N-]=[N+]=Nc1ccc(C(=O)NCCCCCCCCCCCCSC(=O)CC2CC(=O)NC(=O)C2)cc1`, the inhibition result with RAW264.7 [1] and with RAW264.7 [6] was “inactive” throughout. Also, the CC50 at 20 h in data set [2] was more than 30 µg/mL. The IC50 in the data set on RAW264.7 [3] is more than 30 µg/mL; in the data set on RAW264.7 [4], 4.5 µg/mL (≈ 8.73 µM). Besides, in the data set with RAW264.7 [5], the inhibition entry is “Active”.
